Structures are written as SMILES. In brackets after ≈: the same amount, converted by molar mass.

Holding throughout (type): functional
Assay [1] deals with Candida albicans. The experiment in a line: Antifungal activity against Candida albicans assessed as inhibition of fungal growth after 24 hrs by CLSI protocol based two fold serial dilution method. In a few lines:
(§1)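 Two-fold serial broth dilution in 96-well plates following CLSI; MIC (mM) taken as the lowest concentration giving complete growth inhibition; MIC values from three independent experiments.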

Assay [2] concerns Pseudomonas aeruginosa. Nature of the assay: Antibacterial activity against Pseudomonas aeruginosa ATCC 27853 assessed as inhibition of bacterial growth after 24 hrs by CLSI protocol based two fold serial dilution method. In a few lines: as §1
Assay [3] deals with Staphylococcus aureus. Nature of the assay: Antibacterial activity against Staphylococcus aureus assessed as inhibition of bacterial growth after 24 hrs by CLSI protocol based two fold serial dilution method. In outline: as §1
The test system of assay [4] is Staphylococcus aureus. Nature of the assay: Antibacterial activity against Staphylococcus aureus ATCC 29213 assessed as inhibition of bacterial growth after 24 hrs by CLSI protocol based two fold serial dilution method.
Assay [5] has as its system Pseudomonas aeruginosa. Nature of the assay: Antibacterial activity against Pseudomonas aeruginosa assessed as inhibition of bacterial growth after 24 hrs by CLSI protocol based two fold serial dilution method. In outline: as §1
Assay [6] concerns Escherichia coli. Nature of the assay: Antibacterial activity against Escherichia coli ATCC 25922 assessed as inhibition of bacterial growth after 24 hrs by CLSI protocol based two fold serial dilution method. In outline:
as §1

Another assay concerns Klebsiella pneumoniae. The experiment in a line: Antibacterial activity against Klebsiella pneumoniae assessed as inhibition of bacterial growth after 24 hrs by CLSI protocol based two fold serial dilution method. In outline: as §1
In assay [7] the test system is Staphylococcus aureus. Nature of the assay: Antibacterial activity against methicillin-resistant Staphylococcus aureus N315 assessed as inhibition of bacterial growth after 24 hrs by CLSI protocol based two fold serial dilution method.
A further assay deals with Aspergillus fumigatus. Nature of the assay: Antifungal activity against Aspergillus fumigatus assessed as inhibition of fungal growth after 24 hrs by CLSI protocol based two fold serial dilution method. In outline:
as §1

The subject of assay [8] is Staphylococcus aureus. Nature of the assay: Antibacterial activity against Staphylococcus aureus ATCC 25923 assessed as inhibition of bacterial growth after 24 hrs by CLSI protocol based two fold serial dilution method. In outline:
as §1

The subject of assay [9] is Escherichia coli. Nature of the assay: Antibacterial activity against Escherichia coli assessed as inhibition of bacterial growth after 24 hrs by CLSI protocol based two fold serial dilution method. In outline:
as §1

A further assay concerns Acinetobacter baumannii. The experiment in a line: Antibacterial activity against Acinetobacter baumannii assessed as inhibition of bacterial growth after 24 hrs by CLSI protocol based two fold serial dilution method. In a few lines: as §1
The subject of the next assay is Candida tropicalis. Nature of the assay: Antifungal activity against Candida tropicalis assessed as inhibition of fungal growth after 24 hrs by CLSI protocol based two fold serial dilution method. In a few lines: as §1
For another assay, the system named is Candida parapsilosis. Nature of the assay: Antifungal activity against Candida parapsilosis ATCC 22019 assessed as inhibition of fungal growth after 24 hrs by CLSI protocol based two fold serial dilution method. The note with it: Lodderomyces parapsilosis. In a few lines:
as §1

In assay [10] the test system is Candida albicans. Nature of the assay: Antifungal activity against Candida albicans ATCC 90023 assessed as inhibition of fungal growth after 24 hrs by CLSI protocol based two fold serial dilution method. In a few lines: as §1
Another assay deals with Enterococcus faecalis. Nature of the assay: Antibacterial activity against Enterococcus faecalis assessed as inhibition of bacterial growth after 24 hrs by CLSI protocol based two fold serial dilution method. In a few lines:
as §1

In general, MIC refers to the lowest concentration found to suppress growth. As for `CCn1cc(-c2csc(N)n2)c(=O)c2cc(F)c(N3CCN(C=O)CC3)cc21`, the MIC is 160 µM (≈ 64.2 µg/mL) in the assay on Candida albicans [1]; 80 µM (≈ 32.1 µg/mL) in the assay on Pseudomonas aeruginosa [2]; 638 µM (≈ 256 µg/mL) in the assay on Staphylococcus aureus [3]; 638 µM (≈ 256 µg/mL) with Staphylococcus aureus [4]; 638 µM (≈ 256 µg/mL) with Pseudomonas aeruginosa [5]; 160 µM (≈ 64.2 µg/mL) with Escherichia coli [6]. Moreover, the MIC in the assay with Klebsiella pneumoniae is 319 µM (≈ 128 µg/mL); with Staphylococcus aureus [7], 638 µM (≈ 256 µg/mL); in the assay with Aspergillus fumigatus, 638 µM (≈ 256 µg/mL); with Staphylococcus aureus [8], 160 µM (≈ 64.2 µg/mL); in the assay with Escherichia coli [9] it was 638 µM (≈ 256 µg/mL); in the assay on Acinetobacter baumannii it was 319 µM (≈ 128 µg/mL). The MIC came to 638 µM (≈ 256 µg/mL) with Candida tropicalis, 160 µM (≈ 64.2 µg/mL) in the assay with Candida parapsilosis, 166 µM (≈ 66.6 µg/mL) in the assay with Candida albicans [10] and 319 µM (≈ 128 µg/mL) in the assay on Enterococcus faecalis.
Turning to `CCn1cc(-c2csc(N)n2)c(=O)c2cc(F)c(N3CCN(CC(C)O)CC3)cc21` (stereo unspecified), the minimal inhibitory concentration (MIC) in the assay on Candida albicans [1] worked out at 148 µM (≈ 63.9 µg/mL); with Pseudomonas aeruginosa [2], 5 µM (≈ 2.16 µg/mL); in the assay on Staphylococcus aureus [3] it was 37 µM (≈ 16 µg/mL); in the assay on Staphylococcus aureus [4], 148 µM (≈ 63.9 µg/mL); in the assay on Pseudomonas aeruginosa [5], 148 µM (≈ 63.9 µg/mL); with Escherichia coli [6] it was 37 µM (≈ 16 µg/mL). Besides, the minimal inhibitory concentration (MIC) with Klebsiella pneumoniae was determined as 9 µM (≈ 3.88 µg/mL); with Staphylococcus aureus [7], 148 µM (≈ 63.9 µg/mL); in the assay with Aspergillus fumigatus, 37 µM (≈ 16 µg/mL); with Staphylococcus aureus [8], 148 µM (≈ 63.9 µg/mL); in the assay with Escherichia coli [9], 594 µM (≈ 256 µg/mL); with Acinetobacter baumannii, 19 µM (≈ 8.2 µg/mL). Further, the MIC with Candida tropicalis amounted to 297 µM (≈ 128 µg/mL); in the assay on Candida parapsilosis it was 148 µM (≈ 63.9 µg/mL); in the assay on Candida albicans [10], 148 µM (≈ 63.9 µg/mL); in the assay with Enterococcus faecalis it was 297 µM (≈ 128 µg/mL).
For `CCn1cc(-c2csc(N)n2)c(=O)c2cc(F)c(N3CCN(CC(=O)N(C(C)C)C(C)C)CC3)cc21`, the minimum inhibitory concentration (MIC) in the assay on Candida albicans [1] amounted to 996 µM (≈ 513 µg/mL); in the assay on Pseudomonas aeruginosa [2] it was 249 µM (≈ 128 µg/mL); with Staphylococcus aureus [3], 62 µM (≈ 31.9 µg/mL); in the assay with Staphylococcus aureus [4] it was 249 µM (≈ 128 µg/mL); in the assay on Pseudomonas aeruginosa [5], 249 µM (≈ 128 µg/mL); in the assay on Escherichia coli [6] it was 498 µM (≈ 256 µg/mL). Further, the MIC turned out to be 498 µM (≈ 256 µg/mL) in the assay on Klebsiella pneumoniae; 124 µM (≈ 63.8 µg/mL) with Staphylococcus aureus [7]; 498 µM (≈ 256 µg/mL) in the assay on Aspergillus fumigatus; 249 µM (≈ 128 µg/mL) in the assay with Staphylococcus aureus [8]; 498 µM (≈ 256 µg/mL) with Escherichia coli [9]; 249 µM (≈ 128 µg/mL) in the assay with Acinetobacter baumannii. In addition, the minimum inhibitory concentration (MIC) in the assay with Candida tropicalis is 498 µM (≈ 256 µg/mL); in the assay on Candida parapsilosis, 996 µM (≈ 513 µg/mL); in the assay with Candida albicans [10], 498 µM (≈ 256 µg/mL); in the assay with Enterococcus faecalis, 249 µM (≈ 128 µg/mL).
For the molecule `CCOC(=O)CN1CCN(c2cc3c(=O)c(-c4csc(N)n4)cn(CC)c3cc2Cl)CC1`, the MIC came out at 269 µM (≈ 128 µg/mL) in the assay with Candida albicans [1]; 269 µM (≈ 128 µg/mL) in the assay with Pseudomonas aeruginosa [2]; 135 µM (≈ 64.3 µg/mL) in the assay on Staphylococcus aureus [3]; 539 µM (≈ 257 µg/mL) in the assay on Staphylococcus aureus [4]; 269 µM (≈ 128 µg/mL) with Pseudomonas aeruginosa [5]; 1080 µM (≈ 513 µg/mL) with Escherichia coli [6]. The MIC came out at 67 µM (≈ 31.9 µg/mL) in the assay on Klebsiella pneumoniae; 67 µM (≈ 31.9 µg/mL) with Staphylococcus aureus [7]; 539 µM (≈ 257 µg/mL) with Aspergillus fumigatus; 135 µM (≈ 64.3 µg/mL) with Staphylococcus aureus [8]; 269 µM (≈ 128 µg/mL) in the assay with Escherichia coli [9]; 135 µM (≈ 64.3 µg/mL) with Acinetobacter baumannii. Moreover, the MIC with Candida tropicalis turned out to be 135 µM (≈ 64.3 µg/mL); with Candida parapsilosis, 135 µM (≈ 64.3 µg/mL); in the assay with Candida albicans [10] it was 67 µM (≈ 31.9 µg/mL); with Enterococcus faecalis, 539 µM (≈ 257 µg/mL).
As to `CCn1cc(-c2csc(N)n2)c(=O)c2cc(F)c(N3CCNCC3)cc21`, the minimal inhibitory concentration (MIC) with Candida albicans [1] worked out at 171 µM (≈ 63.9 µg/mL); in the assay with Pseudomonas aeruginosa [2], 343 µM (≈ 128 µg/mL); in the assay with Staphylococcus aureus [3], 86 µM (≈ 32.1 µg/mL); with Staphylococcus aureus [4] it was 343 µM (≈ 128 µg/mL); with Pseudomonas aeruginosa [5], 21 µM (≈ 7.84 µg/mL); in the assay with Escherichia coli [6] it was 343 µM (≈ 128 µg/mL). Moreover, the MIC in the assay on Klebsiella pneumoniae came out at 171 µM (≈ 63.9 µg/mL); in the assay on Staphylococcus aureus [7], 171 µM (≈ 63.9 µg/mL); in the assay with Aspergillus fumigatus it was 343 µM (≈ 128 µg/mL); with Staphylococcus aureus [8], 171 µM (≈ 63.9 µg/mL); in the assay on Escherichia coli [9], 171 µM (≈ 63.9 µg/mL); with Acinetobacter baumannii, 343 µM (≈ 128 µg/mL). For the same molecule, the MIC in the assay with Candida tropicalis was found to be 685 µM (≈ 256 µg/mL); with Candida parapsilosis, 343 µM (≈ 128 µg/mL); with Candida albicans [10] it was 171 µM (≈ 63.9 µg/mL); in the assay with Enterococcus faecalis, 171 µM (≈ 63.9 µg/mL).
Regarding `C=CCN1CCN(c2cc3c(cc2F)c(=O)c(-c2csc(N)n2)cn3CC)CC1`, the minimum inhibitory concentration (MIC) in the assay with Candida albicans [1] was 77 µM (≈ 31.8 µg/mL); in the assay with Pseudomonas aeruginosa [2], 155 µM (≈ 64.1 µg/mL); with Staphylococcus aureus [3], 155 µM (≈ 64.1 µg/mL); in the assay on Staphylococcus aureus [4], 39 µM (≈ 16.1 µg/mL); in the assay on Pseudomonas aeruginosa [5] it was 155 µM (≈ 64.1 µg/mL); with Escherichia coli [6], 155 µM (≈ 64.1 µg/mL). Also, the minimal inhibitory concentration (MIC) in the assay with Klebsiella pneumoniae was found to be 77 µM (≈ 31.8 µg/mL); with Staphylococcus aureus [7] it was 78 µM (≈ 32.3 µg/mL); with Aspergillus fumigatus it was 77 µM (≈ 31.8 µg/mL); with Staphylococcus aureus [8], 19 µM (≈ 7.86 µg/mL); with Escherichia coli [9] it was 77 µM (≈ 31.8 µg/mL); in the assay with Acinetobacter baumannii it was 77 µM (≈ 31.8 µg/mL). In addition, the minimum inhibitory concentration (MIC) stood at 155 µM (≈ 64.1 µg/mL) with Candida tropicalis, 155 µM (≈ 64.1 µg/mL) with Candida parapsilosis, 77 µM (≈ 31.8 µg/mL) in the assay on Candida albicans [10] and 155 µM (≈ 64.1 µg/mL) in the assay on Enterococcus faecalis.

For the origin of these results see ChEMBL document CHEMBL4665627 (Eur J Med Chem, 2019).
